Test results as given in the EternaBench riboswitch data.

Test system: MS2 coat protein
Test: apparent Kd, MS2 coat protein; higher = weaker binding; RNA-MaP array; FMN 200 µM where present
Procedure, shortened: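 Green signal from SNAP-549-labelled MS2 coat protein was normalised to red-channel RNA signal and to the median Fmax of control clusters. The protein was titrated from 0.7 or 1.5 nM, doubling to 3 µM, without and then with constant ligand, over designs transcribed by stalled E. coli RNA polymerase on Illumina sequencing-chip clusters, in 100 mM Tris-HCl pH 7.5, 80 mM KCl, 4 mM MgCl2, BSA, DTT, yeast tRNA and Tween-20. The apparent Kd is the median of filtered per-cluster binding-curve fits.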

[1] = designed as: OFF switch for flavin mononucleotide, no ligand
[2] = ligand present: flavin mononucleotide, designed as: OFF switch for flavin mononucleotide
[3] = designed as: ON switch for flavin mononucleotide, no ligand
[4] = ligand present: flavin mononucleotide, designed as: ON switch for flavin mononucleotide

Sequence | apparent Kd [1] [µM] | apparent Kd [2] [µM] | apparent Kd [3] [µM] | apparent Kd [4] [µM]
AGGGAGUUAGGAUAUGCUGCUCGUCACUUGCGUGAUGAGUAGCAGAAGGGACAUGAGGAUCACCCAUGUAAAGA | 0.0421 | 0.0247 |  | 
UUGUUACAUGAGGAUCACCCAUGUUGUUGUAGAUAAGGAUAUAUAGGAACGAGAGAAAUAAUAGAAGGUAUUAGAC |  |  | 0.0317 | 0.0272
GGGUACAUCGGAGGAUAUCAUGUAAAUACAUGAGGAUCACCCAUGUCGAUGGAAACAUCGGAGAUUGAGAAGGCCGAUGUACCG |  |  | 0.00976 | 0.00501
GUGGUUGUCGUAGGAUAUGUAGGAUAUUCCUACAUGAGGAUCACCCAUGUUCGCAUGGAAGAAUGACAGAAGGACGAUGACCAU |  |  | 0.33 | 0.0826
UGGUACUAGGGAGGAUAUGGGAAGAUACAUGAGGAUCACCCAUGUUUAAGAAUGCCGAGAGGCAACUAGAAGGCCCUAGUACUU |  |  | 0.448 | 0.0202
AGCUGGUGACAGCAUCCAUCAAAACAUGAGGAUCACCCAUGUAGAAGGCUGUACGGUUACCGUACAGAGGAUAUACAUAGAUGG | 0.0104 | 0.0149 |  | 
CCCUGAUUGAGAGGUAGGAGUGGUAGAAGGCGACCGGUGCCAGAUGACAUGAGGAUCACCCAUGUCGAGGAUAUACCACAGAAU | 0.0067 | 0.0122 |  | 
GUCGUGUGAGGAUAUGAUUUUUAGGCGGGAUUGCGACUGCUUCAGAAGGCACAUGAGGAUCACCCAUGUAUGAA | 0.0114 | 0.0388 |  | 
GGUUGGCGAGGAUAUACAUGAGGAUCACCCAUGUGGUCCUGCGGUAGAAUCGCCCUUUGUAGAAGGCGCGGGUC | 0.0695 | 0.072 |  | 
AAAAUAAAAAGGCAGGAUAUCCAAAAUAAAACAUGAGGAUCACCCAUGUAAAUAAAAAUAAAGUGGGAGAAGGGUUAAAAAUAAAA |  |  | 0.0583 | 0.0453
GGAUAGGACAGAGGAUAUACGUGCUAGAGAUACUAGCGAAAUUUCCUCACAUGAGGAUCACCCAUGUAGAAGGCUGUCCUAUCG | 0.0281 | 0.892 |  | 
UACUCGUGUGAGAAGGGACGUAUCUCCAUGAGGGCAGGGCUAUUAGAGAAGUCAGGAUAUCACAUGAGGAUCACCCAUGUGACG | 0.00826 | 0.0108 |  | 
AGGCAGGACCAGAAGGACAUGAGGAUCACCCAUGUAGGAUAUGGGCGUGGUUUAUGGGUACCUGGGAGAAUGACUGGGUUGUCA |  |  | 0.363 | 0.0294
AAAUAGCGAGGAUAUACAUGAGGAUCACCCAUGUGGACUGAUGUCGCAUGAUUCAGUGGUAGAAGGUGCUCAAA | 0.0904 | 0.127 |  | 
AAUUCACAUGAGGAUCACCCAUGUCAGGAUAUGGUUUCACGUUUUUCUUUGCUUGAGGCCAGAAGGGACAGCUA | 0.0628 | 0.0685 |  | 
GGCGAACGGGCUUACAUGAGGAUCACCCAUGUAGACUCAUGGUAGGAUAUGCUGUACAAAGUACAGCAGAAGGGCCGGUGAGCU |  |  | 0.0891 | 0.0435
UUCAGACAUGAGGAUCACCCAUGUGAGGAUAUGAUGCGAUCGUCGAAAGACGAUAGCAUCAGAAGGUACAAAUG | 0.063 | 0.0666 |  | 
ACGUGUAAGCAGAAGGGUUAGCACAUGAGGAUCACCCAUGUAACAGUGGACAGGAUAUGCGCUCAUGUUGGAUAGGGCCUUCCC |  |  | 0.302 | 0.0676
AAGUCGACGGUGAGGAUAUAGGUCGAACGACAGAUCUAGAAGGCACAUGAGGAUCACCCAUGUGGGUAACGUCG | 0.0196 | 0.0284 |  | 
AUCAGCUCGUCAGGAUAUACGUCACUGCGUCAGCAGUGUGUUAAGAUCACAUGAGGAUCACCCAUGUAGAAGGGACGAGCUGAU | 0.0067 | 0.0279 |  | 
CGUUUAUUUAUGGGUUUAUAUUAUGAGGAUAUCAAUAUUUUAUACAUGAGGAUCACCCAUGUUACUGAGAAGGCAUAAUUAACG |  |  | 0.0109 | 0.00644
AUUUAGUGCGAGAAGGCGUGGUCACAUGAGGAUCACCCAUGUCAGUACACGAGGAUAUCGAUUCACUGUGUUAAUACAAGUGAC |  |  | 0.0779 | 0.00668
ACCGAACAUGAGGAUCACCCAUGUGAGGAUAUAGACGCGUAUUUAACGCGUAACAAAACUAGAAGGCACUGGGC | 0.0272 | 0.0161 |  | 
GGUGCACGCACAGGAUAUCCGGCGGAGCUCGUCGGAGAAGGGUGACAUGAGGAUCACCCAUGUACGUGCAACCCAGUUUGAGGG |  |  | 0.0596 | 0.0285

Sequence | apparent Kd [1] [µM] | apparent Kd [2] [µM] | apparent Kd [3] [µM] | apparent Kd [4] [µM]
GGUGCACGCACAGGAUAUCCGGCGGCGCUCGUCGGAGAAGGGUGACAUGAGGAUCACCCAUGUACGUGCAACUCAGUUUGAGUG |  |  | 0.0425 | 0.0339
CGUUGUUCCGCAGGAUAUGCAUUGGAUUACAAUGCAGAAGGGCGAUAACAUGAGGAUCACCCAUGUGUGGACAAUGAGGAAGAG |  |  | 0.792 | 0.0553
GUUUUCGCAUGAGGAUAUGCUCGCAUUUCAAGAGCAGAAGGUAUGUCUUUAGACAUGAGGAUCACCCAUGUAUUUAUCAUUGAA |  |  | 0.101 | 0.0262
ACGCGAUGGGAGAAGGUACUUUAAAAUAUUUUCACAUGAGGAUCACCCAUGUAAGGAUAUCCCAUCGUUAAAUAUUAUACAGCA | 0.00649 | 0.00524 |  | 
GGAUUACAUGAGGAUCACCCAUGUGAGGAUAUCGAUGUCCAGUAAUACGUGCGGGACUCGAGAAGGCACUUGGA | 0.0401 | 0.2 |  | 
CUAUUGGUAACAGGAUAUAUGAGUCCUACAUGAGGAUCACCCAUGUAGGUGGUCAAACGUGAUUAGUAGAAGGGUUACCAAUAG |  |  | 0.0122 | 0.00618
GGAUGCAAAGAGAAGGGCUACUGGUUGAAACCUGCGGCCUCUGGAACAUGAGGAUCACCCAUGUAGCAGGAUAUCUUUACGUCA | 0.173 | 0.0394 |  | 
CUCAUGUAAGGAUAUCAGUAGUAAAAAAAUAAAAUUACUACUGAGAAGGUACAUGAGGAUCACCCAUGUCCUUG | 0.0388 | 0.0216 |  | 
GCUCUAUGCGAGAAGGCGUGAAACAUGAGGAUCACCCAUGUCAGAGAUAUGAGGAUAUUGCAUAGAGCAAAAGACGGAAACGUC |  |  | 0.0123 | 0.00502
UUGGACGUCGUAAGAUAUGUAGGAUAUUCCUACAUGAGGAUCACCCAUGUUGACAUGGAAGAAGGACAGAAGGACGAUGUCCAU |  |  | 0.285 | 0.00551
UCGGCCCAAGCACAUGAGGAUCACCCAUGUACCACGGCCACCAGAAGGGCAGGGAAGAGGGAUCUGCAGGAUAUGGGCACUAGC |  |  | 0.0144 | 0.0096
AGAAAACAUGAGGAUCACCCAUGUGAGGAUAUCGAUGUCCAAGGGUGGGUGCGGGACUCGAGAAGGCACUUGGA | 0.0806 | 0.137 |  | 
UUACUAUUACAGAAGGUUAAAUAAUAUAUAAAUGAAGGAUAUGUAACAUGAGGAUCACCCAUGUUUCACCCACAUGAGGAUCAU | 0.00963 | 0.00957 |  | 
CCUCGACGGUAGGAUAUCGUCAAACUAUUGUGAUGAGAAGGACUGACAUGAGGAUCACCCAUGUUAACGUGAUA | 0.0203 | 0.0253 |  | 
CGAUAGGACAGAGGAUAUACACAUGAGGAUCACCCAUGUGAUUACAACGCGAAAGCGCCAAACAUGUAGAAGGCUGUCCUAUCG | 0.0227 | 0.012 |  | 
UUAGUGGUAGGAUAUCACCCAGGUUACAUGAGGAUCACCCAUGUGACUCAGCAGGCCAAGUGAGAAGGGCUGCUCC | 0.0223 | 0.02 |  | 
CCGGAAACGGGUAGCCUGACAUGAGGAUCACCCAUGUGAACCGAGGAUAUGGAUCCUAAUUGGAUCCAGAAGGUGGAAGGCUAC |  |  | 0.381 | 0.167
UUUUUACAUGAGGAUCACCCAUGUCAGGAUAUUCUUAUAUUUUAUUAUUUUAUUUUUUGAAGAAGGGACUAUUA | 0.118 | 0.0704 |  | 
GGGAGACAUGAGGAUCACCCAUGUGAAAACGUGGCAGGAUAUCGAUGGAAACCAUACUGUCGAGAAGGGCCUUGUC |  |  | 0.0567 | 0.0356
AAAACAUGAGGAUCACCCAUGUAAAGAUCGGUUAAUAGAAGUGAGGAUAUACGAAGUUAAAGCUGGUAGAAGGCACUGGGUACA |  |  | 0.0347 | 0.0332
GAGCUUGAUGAGAAGGGUUACAUGAGGAUCACCCAUGUCGACCUUGGCGUAACAGGAUAUCAUCGGGCUCUGUGCGUUGACCCA | 0.0237 | 0.12 |  | 
UUAAUGAAGUAAGGAUAUACAUGAGGAUUUCUCGUAGAAGGUACUAUACAUGAGGAUCACCCAUGUGCCGGUCAGAAGACUGGA |  |  | 0.433 | 0.274
UGUGUGUGGCAGGAUAUGCAGGUAAUAGGACGGGUAGAAGGGUCUACAUGAGGAUCACCCAUGUGGCCGGUUGG | 0.0161 | 0.016 |  | 
GGAUGAUUAAUAGGAUAUUAGUUGUAAAAUGUUUAAGAAGGAUUAAUGAUUUAAACGACCAGUUACAUGAGGAUCACCCAUGUU |  |  | 0.0279 | 0.0214
